This is an account of results in ChEMBL document CHEMBL5653623 (J Pharmacol Exp Ther, 2015).

The target in data set [1] is Leucine-rich repeat serine/threonine-protein kinase 2 (Mus musculus) (UniProt Q5S006). As to the kind of experiment: In vivo inhibition of LRRK2 in 20 weeks old MitoPark mouse lung assessed as reduction in total LRRK2 protein level at 30 mg/kg/day administered for 15 weeks by Western blotting analysis. The data set is classed as functional, organism-based. The essentials:
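MitoPark mice on drug-containing diet targeted to 30 mg/kg/day from 5 weeks of age, with the diet reformulated every 3 weeks to hold the target. Untreated-diet MitoPark and wild-type littermate controls. Killed by CO2 at 20 weeks of age. Lung and kidney taken from 5 mice per group for pSer935 and total LRRK2 immunoblots.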

Data set [2] has as its system Mus musculus. In words: Effect on behavioral phenotype in MitoPark mouse at baseline assessed as higher rearing behavior at 30 mg/kg/day administered for 3 weeks and measured after 60 mins. The data set is classed as functional, organism-based. The essentials: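 MitoPark mice, 5 weeks old, were allocated by baseline 60-min LMA to untreated diet or diet targeting 30 mg/kg/day (reformulated every 3 weeks). Wild-type littermates received vehicle diet. Body weight and food intake were recorded weekly. 60-min LMA (distance, rearing) was run at 8, 11, 14 and 17 weeks of age.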

Data set [3] deals with Mus musculus. In words: Effect on behavioral changes in 8 weeks old MitoPark mouse striatum assessed as HVA level at 30 mg/kg/day administered for 3 weeks by HPLC analysis. The data set is classed as functional. The essentials:
(§1)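 Striatum from MitoPark mice on diet targeting 30 mg/kg/day or vehicle diet (wild-type littermate controls) was homogenized by sonication in 0.1 M acid at 0.1 g/mL. Samples were held 60 min at 4 °C and centrifuged. Dopamine, DOPAC and HVA were measured by HPLC with electrochemical detection against a 3,4-DHBA internal standard and standard curves. Mean ± SEM.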

The target in data set [4] is Dual specificity protein kinase CLK2 (Homo sapiens, UniProt P49760). As to the kind of experiment: Inhibition of CLK2 (unknown origin).
Data set [5] is described as follows: Unbound brain concentration in C57Bl/6 mouse at 10 mg/kg, po administered for 1 hr. The data set is classed as ADME, organism-based. To be noted: in vivo.
In data set [6] the test system is Mus musculus. As to the kind of experiment: Effect on behavioral changes in 14 weeks old MitoPark mouse striatum assessed as DOPAC level at 30 mg/kg/day by HPLC analysis. The data set is classed as functional. The method in brief:
as §1

Data set [7] concerns the target Leucine-rich repeat serine/threonine-protein kinase 2 (Mus musculus) (UniProt Q5S006). In words: In vivo inhibition of LRRK2 in C57Bl/6 mouse brain assessed as decrease in pSer935 LRRK2 measured after 1 hr by Western blotting analysis. To be noted: dose 1-100 mg/kg, route po. The data set is classed as functional, organism-based. The essentials:
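Male C57Bl/6 mice, 20-25 g. Single oral dose of 1-100 mg/kg suspended in 30% Captisol (10 mL/kg), or vehicle, given 1 h before CO2 euthanasia. Cortex frozen on dry ice and pSer935 LRRK2 read by Western blot. n = 5 per group.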

Data set [8] shares this target. As to the kind of experiment: In vivo inhibition of LRRK2 in MitoPark mouse brain assessed as total LRRK2 protein level in presence of MJFF-2 antibody by Western blotting analysis. The data set is classed as functional, organism-based. The method in brief: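 MitoPark mice fed diet targeted to 30 mg/kg/day, or untreated diet, from 5 weeks of age. Cortex collected after 3, 9 or 15 weeks of treatment, n = 10 per group. Blots probed for pSer935 LRRK2, total LRRK2 (MJFF-2 antibody) and GAPDH. pSer935 reported relative to vehicle-diet MitoPark mice.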

The target is the same in data set [9]. As to the kind of experiment: In vivo inhibition of LRRK2 in C57Bl/6 mouse kidney assessed as total LRRK2 protein level administered for 11 days and measured after 4 hrs by Western blotting analysis. The data set is classed as functional, organism-based. As to conditions: dose 3-120 mg/kg, time 11.0 day. The method in brief: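 Same 11-day in-diet design in male C57Bl/6 mice: 3-120 mg/kg/day or untreated diet, killed 4, 8 or 24 h after dark-cycle onset, n = 5 per group. Kidneys dissected for Western blot of pSer935 and total LRRK2, with total LRRK2 detected by MJFF-2 antibody.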
A general note: Immunoblotting shows a protein as a band on a membrane.

Data set [10] has as its target Sodium-dependent noradrenaline transporter (Homo sapiens, UniProt P23975). In words: Inhibition of norepinephrine transporter (unknown origin). The essentials:
(§2)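 Radioligand binding selectivity screen was run at 10 μM, mean of three determinations. Where inhibition exceeded 50%, full concentration-displacement curves were run in triplicate and IC50 was obtained by nonlinear least-squares regression.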

Data set [11] addresses Mitogen-activated protein kinase kinase kinase 14 (Homo sapiens, UniProt Q99558). As to the kind of experiment: Inhibition of MAP3K14 (unknown origin).
The subject of data set [12] is Mus musculus. In words: Effect on behavioral changes in 8 weeks old MitoPark mouse striatum assessed as TH level at 30 mg/kg/day administered for 3 weeks by […] relative to control. The data set is classed as functional.
Data set [13] in a line: Unbound brain concentration in C57Bl/6 mouse administered for 11 days. The data set is classed as ADME, tissue-based. To be noted: in vivo, 264 h, dose 3-100 mg/kg, time 11 day. The method in brief: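 Male C57Bl/6 mice, singly housed on a reversed 12 h light cycle, were fed diet formulated to give 3, 10, 30, 60 or 120 mg/kg/day (assumes 3 g/day intake) or untreated diet for 11 days. Body weight and food intake were monitored. Spontaneous locomotion and rearing were recorded over 60 min. On day 11, mice were euthanized 4, 8 or 24 h after dark onset and plasma and brain drug levels measured; n = 5 per group.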

Data set [14] has as its target 5-hydroxytryptamine receptor 2B (Homo sapiens, UniProt P41595). As to the kind of experiment: Inhibition of serotonin 5-HT2B (unknown origin). The essentials: as §2
In data set [15] the target is T1, Dual specificity protein kinase TTK (Homo sapiens, UniProt P33981).
T1 sequence (P33981 whole entry): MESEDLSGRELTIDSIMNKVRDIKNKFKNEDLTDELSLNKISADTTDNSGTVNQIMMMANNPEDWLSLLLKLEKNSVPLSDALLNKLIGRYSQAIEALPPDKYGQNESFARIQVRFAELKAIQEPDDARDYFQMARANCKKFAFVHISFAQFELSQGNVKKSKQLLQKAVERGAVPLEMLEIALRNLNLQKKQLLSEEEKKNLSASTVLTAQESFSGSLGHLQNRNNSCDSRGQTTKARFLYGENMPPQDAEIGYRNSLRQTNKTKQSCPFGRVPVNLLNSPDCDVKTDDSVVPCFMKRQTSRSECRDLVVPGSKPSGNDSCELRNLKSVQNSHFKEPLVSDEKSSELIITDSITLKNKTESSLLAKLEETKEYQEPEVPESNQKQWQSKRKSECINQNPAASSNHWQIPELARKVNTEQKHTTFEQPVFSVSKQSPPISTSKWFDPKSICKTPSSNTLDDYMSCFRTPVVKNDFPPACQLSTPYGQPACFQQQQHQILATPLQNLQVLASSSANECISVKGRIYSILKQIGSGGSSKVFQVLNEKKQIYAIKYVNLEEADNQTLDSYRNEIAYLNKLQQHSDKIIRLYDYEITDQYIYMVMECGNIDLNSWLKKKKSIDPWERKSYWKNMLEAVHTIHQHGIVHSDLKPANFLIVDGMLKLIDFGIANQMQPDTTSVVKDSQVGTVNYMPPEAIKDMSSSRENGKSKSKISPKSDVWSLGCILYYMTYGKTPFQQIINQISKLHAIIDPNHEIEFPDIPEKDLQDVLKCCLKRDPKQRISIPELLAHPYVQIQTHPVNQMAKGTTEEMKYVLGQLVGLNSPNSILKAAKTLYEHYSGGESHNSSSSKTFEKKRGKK
As to the kind of experiment: Inhibition of TTK (unknown origin).

The nature of data set [16]: Unbound brain concentration in C57Bl/6 mouse at 1 mg/kg, po administered for 1 hr. The data set is classed as ADME, organism-based. As to conditions: in vivo.
The test system of data set [17] is Mus musculus. As to the kind of experiment: Effect on behavioral changes in 14 weeks old MitoPark mouse striatum assessed as HVA level at 30 mg/kg/day by HPLC analysis. The data set is classed as functional. The essentials: as §1

Calls of active or inactive are those of the source. No cut-off for these calls is given here.

Chain of Leucine-rich repeat serine/threonine-protein kinase 2 (Mus musculus) (Q5S006 whole entry): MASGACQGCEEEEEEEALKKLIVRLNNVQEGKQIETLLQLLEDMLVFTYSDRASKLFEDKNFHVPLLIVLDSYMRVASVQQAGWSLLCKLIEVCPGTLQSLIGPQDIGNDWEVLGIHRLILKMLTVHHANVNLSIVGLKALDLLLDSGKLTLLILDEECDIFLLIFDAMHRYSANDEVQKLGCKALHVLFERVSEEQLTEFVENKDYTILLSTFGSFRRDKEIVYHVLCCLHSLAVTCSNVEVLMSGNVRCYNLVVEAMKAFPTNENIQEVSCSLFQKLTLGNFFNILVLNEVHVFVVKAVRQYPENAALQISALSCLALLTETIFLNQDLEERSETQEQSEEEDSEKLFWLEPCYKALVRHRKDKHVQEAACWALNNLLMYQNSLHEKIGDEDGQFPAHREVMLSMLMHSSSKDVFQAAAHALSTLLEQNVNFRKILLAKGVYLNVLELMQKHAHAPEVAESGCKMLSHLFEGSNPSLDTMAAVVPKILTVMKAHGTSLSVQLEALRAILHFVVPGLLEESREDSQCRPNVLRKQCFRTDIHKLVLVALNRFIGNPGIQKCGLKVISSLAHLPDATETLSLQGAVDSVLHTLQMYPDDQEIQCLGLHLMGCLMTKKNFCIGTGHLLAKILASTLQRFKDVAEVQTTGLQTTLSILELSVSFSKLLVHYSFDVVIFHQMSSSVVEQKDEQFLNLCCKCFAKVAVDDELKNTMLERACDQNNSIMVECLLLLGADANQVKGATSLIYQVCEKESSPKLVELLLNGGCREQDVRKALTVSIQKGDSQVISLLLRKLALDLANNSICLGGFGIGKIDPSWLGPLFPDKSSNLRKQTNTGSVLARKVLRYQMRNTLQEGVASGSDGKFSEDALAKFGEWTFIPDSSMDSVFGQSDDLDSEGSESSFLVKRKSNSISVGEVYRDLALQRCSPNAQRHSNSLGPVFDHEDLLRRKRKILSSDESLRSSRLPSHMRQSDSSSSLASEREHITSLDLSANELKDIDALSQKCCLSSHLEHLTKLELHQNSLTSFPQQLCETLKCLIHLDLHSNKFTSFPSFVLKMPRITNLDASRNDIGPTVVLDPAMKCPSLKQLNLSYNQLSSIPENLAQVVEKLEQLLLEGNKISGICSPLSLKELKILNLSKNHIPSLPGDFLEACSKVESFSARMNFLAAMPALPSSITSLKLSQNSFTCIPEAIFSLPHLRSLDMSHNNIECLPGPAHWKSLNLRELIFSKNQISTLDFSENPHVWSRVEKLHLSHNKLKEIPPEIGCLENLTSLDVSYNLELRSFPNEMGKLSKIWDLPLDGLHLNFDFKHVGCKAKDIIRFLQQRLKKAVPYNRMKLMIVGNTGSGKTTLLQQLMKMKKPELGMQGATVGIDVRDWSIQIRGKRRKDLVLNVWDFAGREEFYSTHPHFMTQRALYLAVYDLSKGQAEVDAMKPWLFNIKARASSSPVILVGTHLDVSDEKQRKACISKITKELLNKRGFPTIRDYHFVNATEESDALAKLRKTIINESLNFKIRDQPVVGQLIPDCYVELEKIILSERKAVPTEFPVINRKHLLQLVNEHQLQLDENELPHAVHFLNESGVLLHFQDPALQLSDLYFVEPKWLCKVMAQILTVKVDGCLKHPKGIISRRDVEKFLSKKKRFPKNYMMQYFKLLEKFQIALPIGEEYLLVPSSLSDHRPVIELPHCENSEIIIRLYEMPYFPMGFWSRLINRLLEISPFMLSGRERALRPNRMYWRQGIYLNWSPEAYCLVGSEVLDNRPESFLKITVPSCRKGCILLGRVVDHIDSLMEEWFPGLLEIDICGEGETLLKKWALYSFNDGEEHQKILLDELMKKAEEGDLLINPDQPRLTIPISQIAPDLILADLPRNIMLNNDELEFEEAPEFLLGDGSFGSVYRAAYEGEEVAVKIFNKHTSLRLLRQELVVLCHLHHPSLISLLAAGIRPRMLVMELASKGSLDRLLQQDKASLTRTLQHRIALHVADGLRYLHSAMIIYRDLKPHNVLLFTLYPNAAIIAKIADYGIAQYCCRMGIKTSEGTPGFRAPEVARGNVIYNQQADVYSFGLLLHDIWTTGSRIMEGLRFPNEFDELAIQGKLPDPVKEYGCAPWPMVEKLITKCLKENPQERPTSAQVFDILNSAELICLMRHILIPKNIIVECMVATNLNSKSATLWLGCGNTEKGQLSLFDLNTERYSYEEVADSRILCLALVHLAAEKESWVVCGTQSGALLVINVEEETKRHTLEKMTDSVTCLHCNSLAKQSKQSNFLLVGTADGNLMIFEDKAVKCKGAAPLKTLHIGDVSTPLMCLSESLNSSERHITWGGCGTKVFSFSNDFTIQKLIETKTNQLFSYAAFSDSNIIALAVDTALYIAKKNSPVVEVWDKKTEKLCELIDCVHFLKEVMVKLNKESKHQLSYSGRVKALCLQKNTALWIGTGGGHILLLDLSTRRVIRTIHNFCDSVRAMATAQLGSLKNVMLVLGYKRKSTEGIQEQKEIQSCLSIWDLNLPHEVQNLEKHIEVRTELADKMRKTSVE
Chain of 5-hydroxytryptamine receptor 2B (P41595 whole entry): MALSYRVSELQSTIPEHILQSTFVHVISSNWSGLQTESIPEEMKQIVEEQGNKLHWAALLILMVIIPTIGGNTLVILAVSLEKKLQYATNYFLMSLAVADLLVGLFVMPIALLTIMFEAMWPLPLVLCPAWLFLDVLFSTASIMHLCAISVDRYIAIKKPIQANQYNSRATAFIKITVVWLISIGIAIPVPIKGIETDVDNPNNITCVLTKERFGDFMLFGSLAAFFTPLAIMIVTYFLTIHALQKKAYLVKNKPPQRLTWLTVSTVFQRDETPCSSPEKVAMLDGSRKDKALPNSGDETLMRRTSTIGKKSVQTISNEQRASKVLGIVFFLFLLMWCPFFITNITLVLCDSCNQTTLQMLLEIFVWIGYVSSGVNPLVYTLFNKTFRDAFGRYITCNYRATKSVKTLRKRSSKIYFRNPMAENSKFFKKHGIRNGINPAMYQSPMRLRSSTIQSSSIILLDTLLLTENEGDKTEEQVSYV
Chain of Mitogen-activated protein kinase kinase kinase 14 (Q99558 whole entry): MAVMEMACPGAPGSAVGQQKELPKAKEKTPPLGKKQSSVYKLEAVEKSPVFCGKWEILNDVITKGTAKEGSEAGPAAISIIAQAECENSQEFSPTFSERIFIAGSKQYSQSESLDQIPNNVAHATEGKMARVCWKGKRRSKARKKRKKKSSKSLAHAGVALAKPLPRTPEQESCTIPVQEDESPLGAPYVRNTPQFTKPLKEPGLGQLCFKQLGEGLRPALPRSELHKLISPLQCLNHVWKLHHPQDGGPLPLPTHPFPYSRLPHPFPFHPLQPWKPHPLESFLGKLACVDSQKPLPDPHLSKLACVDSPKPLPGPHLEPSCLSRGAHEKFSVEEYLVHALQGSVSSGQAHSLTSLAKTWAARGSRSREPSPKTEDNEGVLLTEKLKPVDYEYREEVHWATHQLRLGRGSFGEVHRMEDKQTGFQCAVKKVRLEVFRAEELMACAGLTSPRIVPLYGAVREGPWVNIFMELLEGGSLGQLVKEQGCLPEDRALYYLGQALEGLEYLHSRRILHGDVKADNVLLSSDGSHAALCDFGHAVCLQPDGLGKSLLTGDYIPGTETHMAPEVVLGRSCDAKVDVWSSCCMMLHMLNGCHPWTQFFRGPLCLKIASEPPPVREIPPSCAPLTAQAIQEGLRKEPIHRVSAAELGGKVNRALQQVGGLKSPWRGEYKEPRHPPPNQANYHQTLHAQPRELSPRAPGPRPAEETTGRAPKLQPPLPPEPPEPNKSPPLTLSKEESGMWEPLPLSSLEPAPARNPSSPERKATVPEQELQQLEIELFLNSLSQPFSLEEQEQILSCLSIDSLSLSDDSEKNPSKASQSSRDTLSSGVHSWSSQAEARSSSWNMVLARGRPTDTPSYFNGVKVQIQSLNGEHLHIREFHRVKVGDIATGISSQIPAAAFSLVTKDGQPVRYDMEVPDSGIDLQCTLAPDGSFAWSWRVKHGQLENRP
Chain of Sodium-dependent noradrenaline transporter (P23975 whole entry): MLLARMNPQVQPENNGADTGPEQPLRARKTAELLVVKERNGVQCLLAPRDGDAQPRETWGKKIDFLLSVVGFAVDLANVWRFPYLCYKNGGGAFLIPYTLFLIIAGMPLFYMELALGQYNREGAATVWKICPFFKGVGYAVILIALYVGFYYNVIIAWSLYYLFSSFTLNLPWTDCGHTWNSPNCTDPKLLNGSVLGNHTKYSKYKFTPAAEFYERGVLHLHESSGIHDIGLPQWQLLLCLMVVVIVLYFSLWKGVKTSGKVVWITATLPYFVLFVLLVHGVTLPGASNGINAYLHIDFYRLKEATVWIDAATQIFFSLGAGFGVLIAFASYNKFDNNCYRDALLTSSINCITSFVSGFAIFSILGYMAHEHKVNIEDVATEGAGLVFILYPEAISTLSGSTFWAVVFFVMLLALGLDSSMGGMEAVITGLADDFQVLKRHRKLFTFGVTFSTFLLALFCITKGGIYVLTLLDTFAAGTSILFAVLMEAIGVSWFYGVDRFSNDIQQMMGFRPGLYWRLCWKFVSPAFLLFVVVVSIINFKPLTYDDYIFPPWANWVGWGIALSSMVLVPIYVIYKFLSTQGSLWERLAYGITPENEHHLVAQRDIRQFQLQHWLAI
Chain of Dual specificity protein kinase CLK2 (P49760 whole entry): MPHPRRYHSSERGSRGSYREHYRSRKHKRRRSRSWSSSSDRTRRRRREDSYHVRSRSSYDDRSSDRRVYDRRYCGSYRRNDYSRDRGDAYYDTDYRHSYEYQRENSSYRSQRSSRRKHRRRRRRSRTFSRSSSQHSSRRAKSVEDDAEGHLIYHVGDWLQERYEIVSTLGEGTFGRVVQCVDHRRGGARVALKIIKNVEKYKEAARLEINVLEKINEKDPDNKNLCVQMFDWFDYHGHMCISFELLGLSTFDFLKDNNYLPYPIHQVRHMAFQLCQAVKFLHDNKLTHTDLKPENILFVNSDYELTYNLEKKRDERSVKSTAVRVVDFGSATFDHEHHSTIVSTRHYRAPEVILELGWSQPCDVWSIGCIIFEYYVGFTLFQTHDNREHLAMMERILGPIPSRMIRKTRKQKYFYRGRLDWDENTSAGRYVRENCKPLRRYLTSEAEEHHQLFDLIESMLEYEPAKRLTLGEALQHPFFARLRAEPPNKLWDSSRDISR

A word on the IC50: it is the concentration needed to halve the response being measured. A higher IC50 goes with weaker potency in that assay. As to `C[C@@H]1CN(c2cc(-c3n[nH]c4ccc(OC5(C)CC5)cc34)ncn2)C[C@H](C)O1` [MLi-2], the inhibition result in [1] was “Active”. In addition, the result with Mus musculus [2] was Active. For the same molecule, the Activity with Mus musculus [3] is 267.6 ng/g; with Mus musculus [6], 7521 ng/g; in the data set on Mus musculus [12] it was 49.89%; in the data set on Mus musculus [17], 323.7 ng/g. The IC50 in data set [4] was 605 nM; in data set [10], 3800 nM; in data set [11] it was 244 nM; in [14] it was 1200 nM; in [15], 935 nM. Moreover, the “Drug uptake(free)” value in [5] is 25.4 nM; in data set [13], “Dose-Dependent Effect”; in [16], 0.6 nM. Further, the inhibition result in data set [7] and in data set [9] was “Dose-Dependent Effect” each time. Also, the inhibition result in [8] is “inactive”.
